Test results taken from ChEMBL document CHEMBL2434960 (Eur J Med Chem, 2013).

Target: Replicase polyprotein 1a (Severe acute respiratory syndrome-related coronavirus, UniProt P0C6U8)
Experiment: Inhibition of SARS coronavirus 3CL-protease by fluorescence assay
In short: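 Protease inhibition was measured by a fluorometric assay. Substrate concentration was held constant while inhibitor concentration was varied, and the kinetic parameters gave Ki values.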

SMILES | Ki [nM]
CC(C)C[C@H](NC(=O)c1nc2ccccc2s1)C(=O)N[C@@H](C[C@@H]1CCNC1=O)C(=O)c1nc2ccccc2s1 | 800
CC(C)C[C@H](NC(=O)C1Cc2ccccc2N1)C(=O)N[C@@H](C[C@@H]1CCNC1=O)C(=O)c1nc2ccccc2s1 (stereo partly specified) | 120
CC(C)C[C@H](NC(=O)c1cc2ccccc2o1)C(=O)N[C@@H](C[C@@H]1CCNC1=O)C(=O)c1nc2ccccc2s1 | 14000
CC(C)C[C@H](NC(=O)c1c[nH]c2ccccc12)C(=O)N[C@@H](C[C@@H]1CCNC1=O)C(=O)c1nc2ccccc2s1 | 680
CC(C)C[C@H](NC(=O)c1cc2cc(O)ccc2[nH]1)C(=O)N[C@@H](C[C@@H]1CCNC1=O)C(=O)c1nc2ccccc2s1 | 160
COc1ccc2cc(C(=O)N[C@@H](CC(C)C)C(=O)N[C@@H](C[C@@H]3CCNC3=O)C(=O)c3nc4ccccc4s3)[nH]c2c1 | 330
CC(C)C[C@H](NC(=O)c1cc2c(OC(C)C)cccc2[nH]1)C(=O)N[C@@H](C[C@@H]1CCNC1=O)C(=O)c1nc2ccccc2s1 | 48
COc1ccc2[nH]c(C(=O)N[C@@H](CC(C)C)C(=O)N[C@@H](C[C@@H]3CCNC3=O)C(=O)c3nc4ccccc4s3)c(C)c2c1 | 6700
CCc1c(C(=O)N[C@@H](CC(C)C)C(=O)N[C@@H](C[C@@H]2CCNC2=O)C(=O)c2nc3ccccc3s2)[nH]c2ccc(OC)cc12 | 7500
CC(C)C[C@H](NC(=O)c1ccc[nH]1)C(=O)N[C@@H](C[C@@H]1CCNC1=O)C(=O)c1nc2ccccc2s1 | 1700
CC(C)C[C@H](NC(=O)C1CCC(=O)N1)C(=O)N[C@@H](C[C@@H]1CCNC1=O)C(=O)c1nc2ccccc2s1 (mixture of isomers) | 2700
